How the values were obtained:
P2Y purinoceptor 12 = P2Y purinoceptor 12 (Homo sapiens, UniProt Q9H244); assay: Binding affinity to human recombinant P2Y12 receptor expressed in CHO cells; type: cell-based
[1] = Clearance in Sprague-Dawley rat at 2 mg/kg, iv and 5 mg/kg, po; type: ADME, organism-based; settings: in vivo
Method in brief: (§1)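 Male Sprague–Dawley rats, n = 2–4. Dosed by iv infusion at 2 mg/kg and orally at 5 mg/kg.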

[2] = Effective half life in Sprague-Dawley rat at 2 mg/kg, iv and 5 mg/kg, po; type: ADME, organism-based; settings: in vivo; method in brief: as §1
[3] = Volume of distribution at steady state in Sprague-Dawley rat at 2 mg/kg, iv and 5 mg/kg, po; type: ADME, organism-based; settings: in vivo, read-out: Vdss; method in brief: as §1
in vivo = settings: Sprague-Dawley, rat, po, 5 mg/kg

Chain of P2Y purinoceptor 12 (Q9H244 whole entry): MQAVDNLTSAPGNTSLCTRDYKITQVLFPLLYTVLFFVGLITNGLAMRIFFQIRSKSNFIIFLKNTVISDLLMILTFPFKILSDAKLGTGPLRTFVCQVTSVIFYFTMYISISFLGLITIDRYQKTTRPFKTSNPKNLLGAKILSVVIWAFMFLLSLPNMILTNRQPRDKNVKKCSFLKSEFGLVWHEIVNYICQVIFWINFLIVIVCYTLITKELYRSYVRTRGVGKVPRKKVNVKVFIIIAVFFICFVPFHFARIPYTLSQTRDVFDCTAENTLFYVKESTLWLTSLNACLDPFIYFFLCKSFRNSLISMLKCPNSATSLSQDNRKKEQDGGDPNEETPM

Structure (SMILES)	Ki (P2Y purinoceptor 12)	further results
CCCCOC(=O)N1CCN(C(=O)[C@H](CCC(=O)O)NC(=O)c2cc(OC3CCNCC3)cc(-c3ccccc3)n2)CC1	12 nM	–
CCCCCCOC(=O)N1CCN(C(=O)[C@H](CCC(=O)O)NC(=O)c2cccc(-c3ccccc3)n2)CC1	43 nM	clearance [1]: 29 mL/min/kg; half-life [2]: 42 min; Vd [3]: 1.7 L/kg; bioavailability (in vivo): > 95%
CCOC(=O)N1CCN(C(=O)[C@H](CCC(=O)O)NC(=O)c2cc(OCc3ccccc3)cc(-c3ccccc3)n2)CC1	28 nM	–
CCCOC(=O)N1CCN(C(=O)[C@H](CCC(=O)O)NC(=O)c2cccc(-c3ccccc3)n2)CC1	27 nM	–
O=C(O)CC[C@H](NC(=O)c1cc(N2CCC(O)CC2)cc(-c2ccccc2)n1)C(=O)N1CCN(C(=O)OCCC2CCCC2)CC1	40 nM	–
CCOC(=O)N1CCN(C(=O)[C@H](CCC(=O)O)NC(=O)c2cc(N3CCC(N4CCCC4)CC3)cc(-c3ccccc3)n2)CC1	34 nM	–
CCCCOC(=O)N1CCN(C(=O)[C@H](CCC(=O)O)NC(=O)c2cc(OCCO)cc(-c3ccccc3)n2)CC1	21 nM	–
CCOC(=O)N1CCN(C(=O)[C@H](CCC(=O)O)NC(=O)c2cc(OC(CC)C(=O)N(CC)CC)cc(-c3ccccc3)n2)CC1 (some centres not stated)	81 nM	–
CCCCCOC(=O)N1CCN(C(=O)C(CCC(=O)O)NC(=O)c2cc(N3CCC(COC)CC3)cc(-c3ccccc3)n2)CC1 (single isomer, unassigned)	510 nM	–
CCCCCOC(=O)N1CCN(C(=O)[C@H](CCC(=O)O)NC(=O)c2cc(OCCOC)cc(-c3ccccc3)n2)CC1	10 nM	–
CCOC(=O)N1CCN(C(=O)[C@H](CCC(=O)O)NC(=O)c2cc(NCCOC)cc(-c3ccccc3)n2)CC1	99 nM	–
CCOC(=O)N1CCN(C(=O)[C@H](CCC(=O)O)NC(=O)c2cc(NCc3ccccc3)cc(-c3ccccc3)n2)CC1	26 nM	–
Cc1cccc(N2CCN(C(=O)[C@H](CCC(=O)O)NC(=O)c3cc(-c4ccccc4)cc(-c4ccccc4)n3)CC2)c1	5.7 nM	–
CCOC(=O)N1CCN(C(=O)[C@H](CCC(=O)O)NC(=O)c2cc(N3CCC(CN)CC3)cc(-c3ccccc3)n2)CC1	14 nM	–
CCOC(=O)N1CCN(C(=O)[C@H](CCC(=O)O)NC(=O)c2cc(NC)cc(-c3ccccc3)n2)CC1	35 nM	–
CCOC(=O)N1CCN(C(=O)[C@H](CCC(=O)O)NC(=O)c2cc(OCCCN)cc(-c3ccccc3)n2)CC1	214 nM	–
CCOC(=O)N1CCN(C(=O)[C@H](CCC(=O)O)NC(=O)c2cc(OCCN)cc(-c3ccccc3)n2)CC1	328 nM	–
CCCNc1cc(C(=O)N[C@@H](CCC(=O)O)C(=O)N2CCN(C(=O)OCC)CC2)nc(-c2ccccc2)c1	64 nM	–
CCOC(=O)N1CCN(C(=O)[C@H](CCC(=O)O)NC(=O)c2cc(N3CCC(O)CC3)cc(-c3ccccc3)n2)CC1	42 nM	–
NCC1CCN(c2cc(C(=O)N[C@@H](CCC(=O)O)C(=O)N3CCN(C(=O)OCCC4CCCC4)CC3)nc(-c3ccccc3)c2)CC1	69 nM	–
CCCCCCOC(=O)N1CCN(C(=O)[C@H](CCC(=O)O)NC(=O)c2cc(N3CCC(CN)CC3)cc(-c3ccccc3)n2)CC1	18 nM	–

Structure (SMILES)	Ki (P2Y purinoceptor 12)	further results
CCCCCOC(=O)N1CCN(C(=O)[C@H](CCC(=O)O)NC(=O)c2cc(OCCO)cc(-c3ccccc3)n2)CC1	32 nM	–
CCCCCCOC(=O)N1CCN(C(=O)[C@H](CCC(=O)O)NC(=O)c2cc(N(C)CCS(C)(=O)=O)cc(-c3ccccc3)n2)CC1	36 nM	–
CCCCOC(=O)N1CCN(C(=O)[C@H](CCC(=O)O)NC(=O)c2cc(OCCOC)cc(-c3ccccc3)n2)CC1	18 nM	clearance [1]: 49 mL/min/kg; half-life [2]: 24 min; Vd [3]: 1.5 L/kg; bioavailability (in vivo): 77%
C=CCOC(=O)N1CCN(C(=O)[C@H](CCC(=O)O)NC(=O)c2cc(OC3CCNCC3)cc(-c3ccccc3)n2)CC1	93 nM	–
CCOC(=O)N1CCN(C(=O)[C@H](CCC(=O)O)NC(=O)c2cc(OCCCO)cc(-c3ccccc3)n2)CC1	68 nM	–
C=CCOC(=O)N1CCN(C(=O)[C@H](CCC(=O)O)NC(=O)c2cc(OCCOC)cc(-c3ccccc3)n2)CC1	95 nM	–
CCOC(=O)N1CCN(C(=O)[C@H](CCC(=O)O)NC(=O)c2cc(OC)cc(-c3ccccc3)n2)CC1	96 nM	–
C=CCOC(=O)N1CCN(C(=O)[C@H](CCC(=O)O)NC(=O)c2cc(OCCCC)cc(-c3ccccc3)n2)CC1	99 nM	–
CCCCCCOC(=O)N1CCN(C(=O)[C@H](CCC(=O)O)NC(=O)c2cc(N3CCC(O)CC3)cc(-c3ccccc3)n2)CC1	24 nM	–
CCCCCOC(=O)N1CCN(C(=O)[C@H](CCC(=O)O)NC(=O)c2cc(N3CCC(O)CC3)cc(-c3ccccc3)n2)CC1	11 nM	–
CCOC(=O)N1CCN(C(=O)[C@H](CCC(=O)O)NC(=O)c2cc(NCC3CCNCC3)cc(-c3ccccc3)n2)CC1	190 nM	–
CCOC(=O)N1CCN(C(=O)[C@H](CCC(=O)O)NC(=O)c2cc(OCCOC)cc(-c3ccccc3)n2)CC1	92 nM	–
COCCOc1cc(C(=O)N[C@@H](CCC(=O)O)C(=O)N2CCN(C(=O)OC(C)C)CC2)nc(-c2ccccc2)c1	189 nM	–
C=CCOC(=O)N1CCN(C(=O)[C@H](CCC(=O)O)NC(=O)c2cc(OCCO)cc(-c3ccccc3)n2)CC1	203 nM	–
CCOC(=O)N1CCN(C(=O)[C@H](CCC(=O)O)NC(=O)c2cc(OCCO)cc(-c3ccccc3)n2)CC1	157 nM	–
CCCCCOC(=O)N1CCN(C(=O)[C@H](CCC(=O)O)NC(=O)c2cc(N(C)CCS(C)(=O)=O)cc(-c3ccccc3)n2)CC1	15 nM	clearance [1]: 69 mL/min/kg; half-life [2]: 12 min; Vd [3]: 1.3 L/kg
CCCCCOC(=O)N1CCN(C(=O)[C@H](CCC(=O)O)NC(=O)c2cc(N3CCC(CN)CC3)cc(-c3ccccc3)n2)CC1	7 nM	clearance [1]: 70 mL/min/kg; half-life [2]: 24 min; Vd [3]: 2.6 L/kg; bioavailability (in vivo): 0%
CCOC(=O)N1CCN(C(=O)[C@H](CCC(=O)O)NC(=O)c2cc(N(C)CCS(C)(=O)=O)cc(-c3ccccc3)n2)CC1	48 nM	–
CCCCOC(=O)N1CCN(C(=O)[C@H](CCC(=O)O)NC(=O)c2cccc(-c3ccccc3)n2)CC1	29 nM	–
CCCCOc1cc(C(=O)N[C@@H](CCC(=O)O)C(=O)N2CCN(C(=O)OCC)CC2)nc(-c2ccccc2)c1	39 nM	–
CCCCCOC(=O)N1CCN(C(=O)[C@H](CCC(=O)O)NC(=O)c2cc(OCCCC)cc(-c3ccccc3)n2)CC1	49 nM	–

Structure (SMILES)	Ki (P2Y purinoceptor 12)	further results
CCOC(=O)N1CCN(C(=O)[C@H](CCC(=O)O)NC(=O)c2cc(N(CC)CC)cc(-c3ccccc3)n2)CC1	23 nM	–
CCCCCCCCOC(=O)N1CCN(C(=O)[C@H](CCC(=O)O)NC(=O)c2cccc(-c3ccccc3)n2)CC1	14 nM	–
CCOC(=O)N1CCN(C(=O)[C@H](CCC(=O)O)NC(=O)c2cc(OCC3CCNCC3)cc(-c3ccccc3)n2)CC1	76 nM	–
COC(=O)N1CCN(C(=O)[C@H](CCC(=O)O)NC(=O)c2cccc(-c3ccccc3)n2)CC1	2440 nM	–
CCOC(=O)N1CCN(C(=O)[C@H](CCC(=O)O)NC(=O)c2ccccn2)CC1	> 5400 nM	–
CCOC(=O)N1CCN(C(=O)[C@H](CCC(=O)O)NC(=O)c2cc(N3CCC(COC)CC3)cc(-c3ccccc3)n2)CC1	18 nM	–
CCOC(=O)N1CCN(C(=O)[C@H](CCC(=O)O)NC(=O)c2cc(N3CCN(CCN(C)C)CC3)cc(-c3ccccc3)n2)CC1	47 nM	–
CCOC(=O)N1CCN(C(=O)[C@H](CCC(=O)O)NC(=O)c2cc(OC3CCNCC3)cc(-c3ccccc3)n2)CC1	68 nM	–
CCCCOc1cc(C(=O)N[C@@H](CCC(=O)O)C(=O)N2CCN(C(=O)OC(C)C)CC2)nc(-c2ccccc2)c1	146 nM	–
Cc1cccc(N2CCN(C(=O)[C@H](CCC(=O)O)NC(=O)c3cccc(-c4ccccc4)n3)CC2)c1	> 5700 nM	–
CN(CCS(C)(=O)=O)c1cc(C(=O)N[C@@H](CCC(=O)O)C(=O)N2CCN(C(=O)OCCC3CCCC3)CC2)nc(-c2ccccc2)c1	80 nM	–
CCCCCCCOC(=O)N1CCN(C(=O)[C@H](CCC(=O)O)NC(=O)c2cccc(-c3ccccc3)n2)CC1	7 nM	–
CCOC(=O)N1CCN(C(=O)[C@H](CCC(=O)O)NC(=O)c2cc(NC3CCOCC3)cc(-c3ccccc3)n2)CC1	455 nM	–
CC(C)OC(=O)N1CCN(C(=O)[C@H](CCC(=O)O)NC(=O)c2cc(OCCO)cc(-c3ccccc3)n2)CC1	145 nM	–
CCOC(=O)N1CCN(C(=O)[C@H](CCC(=O)O)NC(=O)c2cc(N3CCC(N)CC3)cc(-c3ccccc3)n2)CC1	27 nM	–
CCCCCCOC(=O)N1CCN(C(=O)[C@H](CCC(=O)O)NC(=O)c2cc(N3CCC(COC)CC3)cc(-c3ccccc3)n2)CC1	33 nM	–
CC(C)OC(=O)N1CCN(C(=O)[C@H](CCC(=O)O)NC(=O)c2cc(OC3CCNCC3)cc(-c3ccccc3)n2)CC1	157 nM	–
CCOC(=O)N1CCN(C(=O)[C@H](CCC(=O)O)NC(=O)c2cc(NCCN(C)C)cc(-c3ccccc3)n2)CC1	270 nM	–
CCOC(=O)N1CCN(C(=O)[C@H](CCC(=O)O)NC(=O)c2cc(NCCO)cc(-c3ccccc3)n2)CC1	114 nM	–
CCCCOC(=O)N1CCN(C(=O)[C@H](CCC(=O)O)NC(=O)c2cc(OCCCC)cc(-c3ccccc3)n2)CC1	36 nM	–
